In ChEMBL document CHEMBL1154741, “Radiosynthesis and radiopharmacological evaluation of cyclin-dependent kinase 4 (Cdk4) inhibitors” (Eur J Med Chem, 2010):

Columns and labels:
[1] = molecular target: Cyclin-dependent kinase 4 (Homo sapiens, UniProt P11802); assay: Inhibition of CDK4
[2] = molecular target: Cyclin-dependent kinase 1 (Homo sapiens, UniProt P06493); assay: Inhibition of CDK1
[3] = molecular target: Cyclin-dependent kinase 2 (Homo sapiens, UniProt P24941); assay: Inhibition of CDK2
Lung = assay: Biodistribution in Wistar rat lung at 0.2 to 0.3 MBq, iv after 5 mins; format: ADME, organism-based; conditions: in vivo
In short: (§1)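 Normal male Wistar rats (180 ± 20 g) given a single iv tail-vein injection of 0.2–0.3 MBq radiotracer in solution containing 1% HSA. Under ether anaesthesia at 5 min p.i., blood was taken by heart puncture and the animals euthanized. Organs were removed, weighed and counted in a calibrated well counter. Results are SUV = (organ activity/organ weight)/(given activity/body weight); mean ± SD, n = 8.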

[4] = Stability in Wistar rat plasma after 30 mins; format: ADME, cell-free; conditions: read-out: Stability
In short: (§2)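 50 kBq radiotracer was added to 1 mL of PBS (0.1 M, pH 7.4), ethanol, culture medium (RPMI + 10% FKS + 1% pen/strep) or fresh rat plasma and held at 37 °C for 30 min or 24 h. Samples were analysed by radio-HPLC on a C18 column with a Soerensen buffer (0.01 M, pH 7.4)/methanol gradient; intact tracer is reported as percent.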

[5] = Stability in PBS buffer at pH7.4 after 24 hrs by HPLC; format: physicochemical; conditions: pH 7.4, read-out: Stability; in short: as §2
FaDu = assay: Cellular uptake in human FADU cells measured per mg of protein at 25 kBq after 1 hr; format: ADME, cell-based
In short: (§3)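 HT-29 cells in McCoy's 5A and FaDu cells in RPMI 1640, both with 10% FBS, were seeded at 5 × 10⁴ cells/well and left overnight. About 25 kBq radiotracer in 0.25 mL medium was added at 37 °C. Cells were washed three times with ice-cold PBS, lysed in 0.1 M NaOH/1% SDS and gamma-counted. Protein was measured by BCA; results are %ID/mg protein.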

[6] = Stability in ethanol after 30 mins by HPLC; format: physicochemical; conditions: read-out: Stability; in short: as §2
[7] = Stability in Wistar rat plasma after 24 hrs; format: ADME, cell-free; conditions: read-out: Stability; in short: as §2
[8] = Stability in cell culture medium after 24 hrs by HPLC; format: physicochemical; conditions: read-out: Stability; in short: as §2
[9] = Stability in ethanol after 24 hrs by HPLC; format: physicochemical; conditions: read-out: Stability; in short: as §2
[10] = Lipophilicity log D at pH 7.4; format: physicochemical; conditions: buffer
Kidney = assay: Biodistribution in Wistar rat kidney at 0.2 to 0.3 MBq, iv after 5 mins; format: ADME, organism-based; conditions: in vivo; in short: as §1
Liver = assay: Biodistribution in Wistar rat liver at 0.2 to 0.3 MBq, iv after 5 mins; format: ADME, organism-based; conditions: in vivo; in short: as §1
[11] = Stability in PBS buffer at pH7.4 after 30 mins by HPLC; format: physicochemical; conditions: pH 7.4, read-out: Stability; in short: as §2
HT-29 = assay: Cellular uptake in human HT-29 cells measured per mg of protein at 25 kBq after 1 hr; format: ADME, cell-based; conditions: ht-29, 1 h; in short: as §3

Sequence of Cyclin-dependent kinase 4 (P11802 whole entry): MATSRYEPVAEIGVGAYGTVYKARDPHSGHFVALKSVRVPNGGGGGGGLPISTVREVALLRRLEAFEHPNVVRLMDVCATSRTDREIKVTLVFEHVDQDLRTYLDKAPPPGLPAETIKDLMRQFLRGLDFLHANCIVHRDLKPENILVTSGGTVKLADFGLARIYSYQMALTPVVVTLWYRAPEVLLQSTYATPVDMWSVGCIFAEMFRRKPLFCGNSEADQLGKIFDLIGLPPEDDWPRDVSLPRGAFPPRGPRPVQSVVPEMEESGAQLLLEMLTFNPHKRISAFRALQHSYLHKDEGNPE
Sequence of Cyclin-dependent kinase 1 (P06493 whole entry): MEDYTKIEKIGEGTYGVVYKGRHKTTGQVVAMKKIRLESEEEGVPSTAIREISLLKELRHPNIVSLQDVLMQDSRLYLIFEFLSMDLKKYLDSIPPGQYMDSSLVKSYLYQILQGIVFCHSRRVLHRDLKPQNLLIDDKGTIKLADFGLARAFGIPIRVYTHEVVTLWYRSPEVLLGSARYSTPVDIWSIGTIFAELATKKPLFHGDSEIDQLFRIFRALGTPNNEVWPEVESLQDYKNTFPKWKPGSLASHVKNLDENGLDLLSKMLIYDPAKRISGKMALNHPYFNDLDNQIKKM

IC50 [1] [nM]	IC50 [2] [nM]	IC50 [3] [nM]	SUV (Lung)	remaining at 0.5 h [4] [%]	remaining at 24 h [5] [%]	Drug uptake (FaDu) [%Idose]	remaining at 0.5 h [6] [%]	remaining at 24 h [7] [%]	remaining at 24 h [8] [%]	remaining at 24 h [9] [%]	logD [10]	SUV (Kidney)	SUV (Liver)	remaining at 0.5 h [11] [%]	Drug uptake (HT-29) [%Idose]	Structure (SMILES)
< 20																O=c1ccc2cnc(Nc3ccc(N4CCC(CCCO)CC4)cc3)nc2n1C1CC2CCC1C2 (stereo not drawn)
< 20	> 360	> 360														Cc1c(I)c(=O)n(C2CCCC2)c2nc(Nc3ccc(N4CCNCC4)cc3)ncc12
			8.43	94	95	900	98	94	97	97	1.99	> 3.2	> 3.2	97		Cc1c([124I])c(=O)n(C2CCCC2)c2nc(Nc3ccc(N4CCNCC4)cn3)ncc12
			8.67	93	86		93	94	96	94	2.77	> 3.2	> 3.2	92	750	Cc1c([124I])c(=O)n(C2CCCC2)c2nc(Nc3ccc(N4CCNCC4)cc3)ncc12
